# Experimental data of several laboratories.
# Target: Tyrosine-protein kinase TXK (TXK, Homo sapiens, UniProt P42681)
# One construct used (P42681 1-527): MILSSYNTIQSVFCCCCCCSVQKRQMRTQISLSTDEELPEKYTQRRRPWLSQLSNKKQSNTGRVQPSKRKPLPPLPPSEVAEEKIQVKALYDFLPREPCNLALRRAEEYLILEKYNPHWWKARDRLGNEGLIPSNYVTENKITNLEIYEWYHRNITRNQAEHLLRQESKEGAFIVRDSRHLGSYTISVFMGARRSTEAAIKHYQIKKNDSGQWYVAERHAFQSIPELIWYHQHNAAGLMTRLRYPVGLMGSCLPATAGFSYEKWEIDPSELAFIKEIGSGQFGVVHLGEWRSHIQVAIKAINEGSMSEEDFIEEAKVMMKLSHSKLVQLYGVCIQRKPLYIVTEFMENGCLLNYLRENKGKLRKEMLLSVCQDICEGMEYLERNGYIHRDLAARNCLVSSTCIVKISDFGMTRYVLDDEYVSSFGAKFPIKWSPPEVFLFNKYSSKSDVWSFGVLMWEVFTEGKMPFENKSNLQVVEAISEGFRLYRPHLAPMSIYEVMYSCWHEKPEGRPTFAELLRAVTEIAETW
SMILES,assay,setting,remaining binding [%]
COc1ncc2cc3ccccc3nc2c1C#N,"binding, competition with immobilised ligand",5 µM,93
O=C(c1ccc(Nc2ncc(Cl)c(-c3cc4ccccc4s3)n2)cc1)N1CCC(N2CCCC2)CC1,"binding, competition with immobilised ligand",1 µM,71
C[C@H]1CCN(c2nccc(-c3cnn4ncccc34)n2)C1,binding,1 µM,90
C[C@@H](c1ccc(-n2cnc3c(N)ncnc32)cc1)N1CCc2nn(C)c(Cc3ccccc3)c2C1=O,"binding, competition with immobilised ligand",0.1 µM,73
CCS(=O)(=O)c1cc2cc(C[C@@](O)(CC(C)(C)c3ccc(F)cc3C(N)=O)C(F)(F)F)[nH]c2cn1,"cell-free assay, competition with immobilised ligand",1 µM,97
CCN1CCN(Cc2ccc(C(=O)Nc3ccc(C)c(Oc4ccc5c(c4)CC(=O)N5)c3)cc2C(F)(F)F)CC1,"binding, competition with immobilised ligand",1 µM,100
CC1CCCN1c1nccc(-c2cnn3ncccc23)n1 (stereo not shown),binding,1 µM,100
O=C(NCC1CCOCC1)c1n[nH]cc1NC(=O)c1c(F)cccc1F,"binding, competition with immobilised ligand",1 µM,100
F[C@@H]1CCN(c2nccc(-c3cnn4ncccc34)n2)C1,binding,1 µM,73
C[C@H](NC(=O)c1cnc2n1[C@](C)(Cc1ccc(C#N)cc1)C(=O)N2c1cc(Cl)c(F)c(Cl)c1)C(=O)NC1(c2ccccn2)CC1,"binding, competition with immobilised ligand",1 µM,90
N[C@@H]1CCN(c2nccc(-c3cnn4ncccc34)n2)C1,binding,1 µM,100
Cc1c(NC(=O)c2cc(C(N)=O)nc3cc(F)ccc23)c(C(F)(F)F)nn1Cc1ccc(C(C)(C)C)cc1,"cell-free assay, competition with immobilised ligand",1 µM,100
COc1cnc(Nc2cccc(S(N)(=O)=O)c2)nc1N1CCN(c2ccccc2)C(=O)C1,"binding, competition with immobilised ligand",1 µM,100
Cc1cnc(Nc2ccc(C(=O)N3CCC(N4CCCC4)CC3)cc2)nc1-c1cc2ccccc2s1,"binding, competition with immobilised ligand",1 µM,59
Cc1cc(-n2nc(Cc3cc(F)cc(C(F)(F)F)c3)nc2C)ccc1C(N)=O,"binding, competition with immobilised ligand",1 µM,84
CN(C)c1nccc(-c2cnc3ncccn23)n1,binding,1 µM,98
CC(=O)c1c(NS(C)(=O)=O)c2cc(-c3ccc(Cl)cc3)c(-c3ccc(Cl)cc3Cl)nc2n(C)c1=O,"cell-free assay, competition with immobilised ligand",1 µM,100
O=C(NCCCN1CCOCC1)c1ccc(Nc2ncc(Cl)c(-c3ccc(Cl)s3)n2)cc1,"binding, competition with immobilised ligand",1 µM,99
CCOCCn1cc(C(=O)Nc2ccc(-n3nc(-c4cccnc4)cc3C(F)(F)F)cn2)ccc1=O,"binding, competition with immobilised ligand",1 µM,81
CN(C)c1ncc(F)c(-c2cnn3ncccc23)n1,binding,1 µM,100
CC1=C(C#N)[C@@H](c2ccc3[nH]nc(C)c3c2)C(C#N)=C(c2ccc(Cl)cc2)N1,"binding, competition with immobilised ligand",1 µM,88.1
CNC(=O)[C@@H]1CC[C@@H](n2c(-c3ccc4cnccc4c3)nc3ccc(C(=O)NCc4cccc(C(N)=O)c4)cc32)C1,"binding, competition with immobilised ligand",1 µM,100
